Assay results published in ChEMBL document CHEMBL1126990, “Design and synthesis of 18F-labeled neurotoxic analogs of MPTP” (J Med Chem, 1993).

What was measured:
[1] = organism: Rattus norvegicus; assay: Maximal rate (Vmax) for oxidation by rat liver MAO (results are means of number of separate experiments, n=4) (*p<0.01); type: ADME
How it was run: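 Rat liver MAO (crude P2 mitochondrial fraction from adult male Wistar rats, in pH 7.4 phosphate buffer) incubated with substrate at 30 μM to 5 mM; colorimetric detection of H2O2 formed. Blanks contained 0.1 mM pargyline. Vmax and Km from linear regression of Lineweaver-Burk plots; means ± SE of n separate experiments; ANOVA with post-hoc Scheffe test.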

[2] = organism: Mus musculus; assay: Biodistribution of [18F]-radiolabeled compound in the mouse liver after 90 minutes (average uptake in (%injected dose)/(% body weight); type: ADME, organism-based; conditions: in vivo, 1.5 h
How it was run: (§1)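 Adult male C57 Black mice (about 20 g), anesthetized with 1 mg sodium pentobarbital ip, given 0.1 mL (~0.05 mCi) tracer via tail vein. Killed by cervical dislocation at set times (5–90 min). Organs sampled, counted, weighed. Injected dose measured against weighed standards, minus residual tail activity. %id/g multiplied by body weight gives normalized uptake. Mean ± SD, N = 3 (N = 2 at 5 min).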

[3] = organism: Mus musculus; assay: Biodistribution of [18F]-radiolabeled compound in the mouse lung after 90 minutes (average uptake in (%injected dose)/(% body weight); type: ADME, organism-based; conditions: in vivo, 1.5 h; how it was run: as §1
[4] = organism: Mus musculus; assay: Biodistribution of [18F]-radiolabeled compound in the mouse heart after 15 minutes (average uptake in (%injected dose)/(% body weight); type: ADME, organism-based; conditions: in vivo, 0.25 h; how it was run: as §1
[5] = organism: Mus musculus; assay: Biodistribution of [18F]-radiolabeled compound in the mouse brain after 60 minutes (average uptake in (%injected dose)/(% body weight); type: ADME, organism-based; conditions: in vivo, 1 h; how it was run: as §1
[6] = organism: Mus musculus; assay: Biodistribution of [18F]-radiolabeled compound in the mouse bone after 15 minutes (average uptake in (%injected dose)/(% body weight); type: ADME, organism-based, Bone element; conditions: in vivo, 0.25 h; how it was run: as §1
[7] = organism: Mus musculus; assay: Biodistribution of [18F]-radiolabeled compound in the mouse bone after 90 minutes (average uptake in (%injected dose)/(% body weight); type: ADME, organism-based, Bone element; conditions: in vivo, 1.5 h; how it was run: as §1
[8] = organism: Mus musculus; assay: Biodistribution of [18F]-radiolabeled compound in the mouse muscle after 90 minutes (average uptake in (%injected dose)/(% body weight); type: ADME, organism-based, Muscle tissue; conditions: in vivo, 1.5 h; how it was run: as §1
[9] = organism: Mus musculus; assay: Biodistribution of [18F]-radiolabeled compoundP in the mouse spleen after 15 minutes (average uptake in (%injected dose)/(% body weight); type: ADME, organism-based; conditions: in vivo, 0.25 h; how it was run: as §1
[10] = organism: Mus musculus; assay: Biodistribution of [18F]-radiolabeled compound in the mouse brain after 15 minutes (average uptake in (%injected dose)/(% body weight); type: ADME, organism-based; conditions: in vivo, 0.25 h; how it was run: as §1
[11] = organism: Mus musculus; assay: Biodistribution of [18F]-radiolabeled compound in the mouse muscle after 15 minutes (average uptake in (%injected dose)/(% body weight); type: ADME, organism-based, Muscle tissue; conditions: in vivo, 0.25 h; how it was run: as §1
[12] = organism: Mus musculus; assay: Biodistribution of [18F]-radiolabeled compound in the mouse heart after 5 minutes (average uptake in (%injected dose)/(% body weight); type: ADME, organism-based; conditions: in vivo; how it was run: as §1
[13] = organism: Mus musculus; assay: Biodistribution of [18F]-radiolabeled compound in the mouse spleen after 90 minutes (average uptake in (%injected dose)/(% body weight); type: ADME, organism-based; conditions: in vivo, 1.5 h; how it was run: as §1
[14] = organism: Mus musculus; assay: Biodistribution of [18F]-radiolabeled compound in the mouse spleen after 30 minutes (average uptake in (%injected dose)/(% body weight); type: ADME, organism-based; conditions: in vivo, 0.5 h; how it was run: as §1
[15] = organism: Mus musculus; assay: Biodistribution of [18F]-radiolabeled compound in the mouse spleen after 60 minutes (average uptake in (%injected dose)/(% body weight); type: ADME, organism-based; conditions: in vivo, 1 h; how it was run: as §1
[16] = organism: Mus musculus; assay: Biodistribution of [18F]-radiolabeled compound in the mouse blood after 15 minutes (average uptake in (%injected dose)/(% body weight); type: ADME, organism-based; conditions: in vivo, 0.25 h; how it was run: as §1
[17] = organism: Mus musculus; assay: Biodistribution of [18F]-radiolabeled compound in the mouse heart after 60 minutes (average uptake in (%injected dose)/(% body weight); type: ADME, organism-based; conditions: in vivo, 1 h; how it was run: as §1
[18] = organism: Mus musculus; assay: Biodistribution of [18F]-radiolabeled compound in the mouse lung after 5 minutes (average uptake in (%injected dose)/(% body weight); type: ADME, organism-based; conditions: in vivo; how it was run: as §1
[19] = organism: Mus musculus; assay: Biodistribution of [18F]-radiolabeled compound in the mouse muscle after 60 minutes (average uptake in (%injected dose)/(% body weight); type: ADME, organism-based, Muscle tissue; conditions: in vivo, 1 h; how it was run: as §1
[20] = organism: Mus musculus; assay: Biodistribution of [18F]-radiolabeled compound in the mouse lung after 15 minutes (average uptake in (%injected dose)/(% body weight); type: ADME, organism-based; conditions: in vivo, 0.25 h; how it was run: as §1
[21] = organism: Mus musculus; assay: Biodistribution of [18F]-radiolabeled compound in the mouse brain after 30 minutes (average uptake in (%injected dose)/(% body weight); type: ADME, organism-based; conditions: in vivo, 0.5 h; how it was run: as §1
[22] = organism: Mus musculus; assay: Biodistribution of [18F]-radiolabeled compound in the mouse lung after 30 minutes (average uptake in (%injected dose)/(% body weight); type: ADME, organism-based; conditions: in vivo, 0.5 h; how it was run: as §1
[23] = organism: Mus musculus; assay: Biodistribution of [18F]-radiolabeled compound in the mouse brain after 90 minutes (average uptake in (%injected dose)/(% body weight); type: ADME, organism-based; conditions: in vivo, 1.5 h; how it was run: as §1
[24] = organism: Mus musculus; assay: Biodistribution of [18F]-radiolabeled compound in the mouse liver after 60 minutes (average uptake in (%injected dose)/(% body weight); type: ADME, organism-based; conditions: in vivo, 1 h; how it was run: as §1
[25] = organism: Mus musculus; assay: Biodistribution of [18F]-radiolabeled compound in the mouse liver after 5 minutes (average uptake in (%injected dose)/(% body weight); type: ADME, organism-based; conditions: in vivo; how it was run: as §1
[26] = organism: Mus musculus; assay: Biodistribution of [18F]-radiolabeled compound in the mouse heart after 30 minutes (average uptake in (%injected dose)/(% body weight); type: ADME, organism-based; conditions: in vivo, 0.5 h; how it was run: as §1
[27] = organism: Mus musculus; assay: Biodistribution of [18F]-radiolabeled compound in the mouse blood after 60 minutes (average uptake in (%injected dose)/(% body weight); type: ADME, organism-based; conditions: in vivo, 1 h; how it was run: as §1

CN1CC=C(c2ccccc2CF)CC1
Vmax [1]: 609 nM hr-1 (mg of protein)-1
Time [2]: 0.778 min
Time [3]: 1.46 min
Time [4]: 2.41 min
Time [5]: 0.65 min
Time [6]: 1.58 min
Time [7]: 3.32 min
Time [8]: 0.24 min
Time [9]: 1.33 min
Time [10]: 0.82 min
Time [11]: 0.54 min
Time [12]: 2.54 min
Time [13]: 0.95 min
Time [14]: 1.04 min
Time [15]: 0.93 min
Time [16]: 0.66 min
Time [17]: 1.88 min
Time [18]: 6.33 min
Time [19]: 0.3 min
Time [20]: 3.83 min
Time [21]: 0.68 min
Time [22]: 2.54 min
Time [23]: 0.76 min
Time [24]: 0.72 min
Time [25]: 2.3 min
Time [26]: 2.03 min
Time [27]: 0.31 min
